The values that follow come from ChEMBL document CHEMBL4118190, “An SAR study of hydroxy-trifluoromethylpyrazolines as inhibitors of Orai1-mediated store operated Ca2+ entry in MDA-MB-231 breast cancer cells using a convenient Fluorescence Imaging Plate Reader assay” (Bioorg Med Chem, 2018).

≈ marks a conversion by molar mass, not a printed value. Calls of active or inactive are those of the source. The calls are words filed in the database; no cut-off is given here. Where only a bound is given, the exact number is not on record here.

A short description of data set [1]: Inhibition of endoplasmic reticulum calcium channel in human MDA-MB-231 cells assessed as reduction in endoplasmic reticulum intracellular calcium release pretreated for 15 mins followed by SERCA inhibitor CPA addition measured after 700 secs by PBX dye based FLIPR assay. Type of data set: cell-based. The essentials: (§1)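 Same MDA-MB-231 PBX-dye FLIPR protocol: 15 min compound pretreatment at room temperature, then BAPTA (500 µM) and CPA (10 µM) to deplete ER stores. Peak 1 height after CPA addition (ER Ca2+ release) expressed as % inhibition relative to the DMSO control. Excitation 470–495 nm, emission 515–575 nm.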

For data set [2], the target named is T1, Calcium release-activated calcium channel protein 1 (Homo sapiens, UniProt Q96D31). As to the kind of experiment: Inhibition of […] Orai1-medited store operated calcium entry in human MDA-MB-231 cells pretreated for 15 mins followed by BAPTA addition by PBX dye based FLIPR assay. Type of data set: cell-based. The essentials:
(§2)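 MDA-MB-231 cells seeded 2×10^3/well and used 3 days later. Loaded 1 h at 37 °C with 2 µM PBX calcium dye, 5% signal enhancer and 500 µM probenecid in PSS, pH 7.3. Compound pretreated 15 min at room temperature. Then 500 µM BAPTA, 10 µM CPA, and 0.5 mM CaCl2 700 s after CPA. Read-out: peak 2 height as % inhibition vs DMSO. 95% CI, n = 4.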
Target sequence in this assay (Q96D31 whole entry): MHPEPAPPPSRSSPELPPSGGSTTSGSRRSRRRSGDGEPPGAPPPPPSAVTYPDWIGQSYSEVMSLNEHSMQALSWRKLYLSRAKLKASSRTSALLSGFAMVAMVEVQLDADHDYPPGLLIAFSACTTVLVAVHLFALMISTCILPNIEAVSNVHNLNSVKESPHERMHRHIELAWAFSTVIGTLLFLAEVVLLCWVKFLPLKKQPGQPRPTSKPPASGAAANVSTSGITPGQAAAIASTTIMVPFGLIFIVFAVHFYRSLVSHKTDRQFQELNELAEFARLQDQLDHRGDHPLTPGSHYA

A short description of data set [3]: Inhibition of CRAC in rat RBL2H3 cells assessed blockade of IP3-induced calcium flux pretreated for 30 to 60 mins followed by IP3 addition by Qpatch analysis. As to conditions: RBL-2H3. Format: cell-based.
Data set [4] is described as follows: Inhibition of […] in thapsigargin-stimulated human Jurkat T cells assessed as blockade of intracellular calcium flux by fluo-4-AM dye based FLIPR assay. Format: cell-based.
Another data set deals with MDA-MB-231. The experiment in a line: Inhibition of endoplasmic reticulum calcium channel in human MDA-MB-231 cells assessed as reduction in endoplasmic reticulum intracellular calcium release at 100 uM pretreated for 15 mins followed by SERCA inhibitor CPA addition measured after 700 secs by PBX dye based FLIPR assay relative to control. Format: cell-based. The essentials: as §1

Data set [5] has as its target T1, Calcium release-activated calcium channel protein 1. As to the kind of experiment: Inhibition of […] Orai1-medited store operated calcium entry in human MDA-MB-231 cells at 30 uM pretreated for 15 mins followed by BAPTA addition by PBX dye based FLIPR assay relative to control. Format: cell-based. The essentials:
as §2
Target sequence in this assay (Q96D31 whole entry, looked up): as the sequence (Q96D31 whole entry) above

Data set [6] shares this target. The experiment in a line: Inhibition of […] Orai1-medited store operated calcium entry in human MDA-MB-231 cells at 10 uM pretreated for 15 mins followed by BAPTA addition by PBX dye based FLIPR assay relative to control. Type of data set: cell-based. The essentials: as §2
Target sequence in this assay (Q96D31 whole entry, looked up): as the sequence (Q96D31 whole entry) above
The target is the same in data set [7]. As to the kind of experiment: Inhibition of […] Orai1-medited store operated calcium entry in human MDA-MB-231 cells at 100 uM pretreated for 15 mins followed by BAPTA addition by PBX dye based FLIPR assay relative to control. Format: cell-based. Put shortly: as §2
Target sequence in this assay (Q96D31 whole entry, looked up): as the sequence (Q96D31 whole entry) above
Data set [8] has the same target. As to the kind of experiment: Inhibition of […] Orai1-medited store operated calcium entry in human MDA-MB-231 cells at 300 uM pretreated for 15 mins followed by BAPTA addition by PBX dye based FLIPR assay relative to control. Format: cell-based. Put shortly: as §2
Target sequence in this assay (Q96D31 whole entry, looked up): as the sequence (Q96D31 whole entry) above
Data set [9] in a line: Half life in mouse liver microsomes. Format: ADME, microsome.
Data set [10] is described as follows: Solubility of the compound in alpha minimum essential medium. Type of data set: physicochemical.
In the next data set the target is hERG (KCNH2) (Homo sapiens, UniProt Q12809). As to the kind of experiment: Inhibition of human ERG at 10 uM relative to control.
hERG (KCNH2), sequence (Q12809 whole entry): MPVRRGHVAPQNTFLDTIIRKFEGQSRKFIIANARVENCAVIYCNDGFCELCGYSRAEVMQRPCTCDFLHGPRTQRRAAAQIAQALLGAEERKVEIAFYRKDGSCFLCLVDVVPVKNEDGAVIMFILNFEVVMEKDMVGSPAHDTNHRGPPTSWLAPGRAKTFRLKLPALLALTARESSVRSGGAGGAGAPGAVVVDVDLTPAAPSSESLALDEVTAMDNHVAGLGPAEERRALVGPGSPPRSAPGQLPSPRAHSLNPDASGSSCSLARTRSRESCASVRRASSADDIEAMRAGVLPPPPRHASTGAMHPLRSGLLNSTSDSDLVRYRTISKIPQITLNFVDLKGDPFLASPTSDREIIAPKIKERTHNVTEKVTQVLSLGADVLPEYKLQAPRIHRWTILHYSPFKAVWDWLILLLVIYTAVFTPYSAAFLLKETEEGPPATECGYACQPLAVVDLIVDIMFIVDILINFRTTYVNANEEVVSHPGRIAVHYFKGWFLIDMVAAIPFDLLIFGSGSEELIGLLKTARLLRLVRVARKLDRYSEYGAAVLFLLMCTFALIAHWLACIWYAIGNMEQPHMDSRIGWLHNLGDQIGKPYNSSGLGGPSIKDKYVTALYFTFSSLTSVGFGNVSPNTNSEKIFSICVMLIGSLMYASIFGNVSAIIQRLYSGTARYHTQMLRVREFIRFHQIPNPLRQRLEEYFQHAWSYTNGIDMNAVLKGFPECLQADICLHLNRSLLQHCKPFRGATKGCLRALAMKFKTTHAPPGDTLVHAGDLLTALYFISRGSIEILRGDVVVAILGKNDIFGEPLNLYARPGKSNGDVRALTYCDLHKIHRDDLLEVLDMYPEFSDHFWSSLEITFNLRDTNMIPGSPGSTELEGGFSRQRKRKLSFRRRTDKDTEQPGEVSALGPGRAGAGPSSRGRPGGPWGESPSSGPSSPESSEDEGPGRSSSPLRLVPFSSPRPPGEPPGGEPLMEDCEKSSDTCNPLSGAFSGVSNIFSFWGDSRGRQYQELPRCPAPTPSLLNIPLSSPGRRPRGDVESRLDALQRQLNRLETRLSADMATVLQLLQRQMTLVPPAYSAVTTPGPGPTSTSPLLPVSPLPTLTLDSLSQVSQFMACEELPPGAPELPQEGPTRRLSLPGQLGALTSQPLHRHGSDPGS
In data set [11] the target is Transient receptor potential cation channel subfamily V member 1 (Rattus norvegicus) (UniProt O35433). The experiment in a line: Inhibition of rat TRPV1 expressed in HEK293 cells assessed as reduction in capsaicin-induced calcium flux up to 100 uM pretreated for 300 secs followed by capsaicin addition by calcium 4-dye based FLIPR assay. Format: cell-based. The essentials: (§3)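 HEK293 cells transfected with rat TRPV1 or rat TRPM8 plasmid using Lipofectamine 2000, plated at 10,000/well and assayed 48 h after transfection. Calcium 4 dye loaded 30 min at 37 °C in PSS with 1.8 mM CaCl2. Compound added 300 s before agonist: capsaicin 100 nM for TRPV1, menthol 100 µM for TRPM8. Fluorescence read on FLIPR.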
Transient receptor potential cation channel subfamily V member 1 (Rattus norvegicus), sequence (O35433 whole entry): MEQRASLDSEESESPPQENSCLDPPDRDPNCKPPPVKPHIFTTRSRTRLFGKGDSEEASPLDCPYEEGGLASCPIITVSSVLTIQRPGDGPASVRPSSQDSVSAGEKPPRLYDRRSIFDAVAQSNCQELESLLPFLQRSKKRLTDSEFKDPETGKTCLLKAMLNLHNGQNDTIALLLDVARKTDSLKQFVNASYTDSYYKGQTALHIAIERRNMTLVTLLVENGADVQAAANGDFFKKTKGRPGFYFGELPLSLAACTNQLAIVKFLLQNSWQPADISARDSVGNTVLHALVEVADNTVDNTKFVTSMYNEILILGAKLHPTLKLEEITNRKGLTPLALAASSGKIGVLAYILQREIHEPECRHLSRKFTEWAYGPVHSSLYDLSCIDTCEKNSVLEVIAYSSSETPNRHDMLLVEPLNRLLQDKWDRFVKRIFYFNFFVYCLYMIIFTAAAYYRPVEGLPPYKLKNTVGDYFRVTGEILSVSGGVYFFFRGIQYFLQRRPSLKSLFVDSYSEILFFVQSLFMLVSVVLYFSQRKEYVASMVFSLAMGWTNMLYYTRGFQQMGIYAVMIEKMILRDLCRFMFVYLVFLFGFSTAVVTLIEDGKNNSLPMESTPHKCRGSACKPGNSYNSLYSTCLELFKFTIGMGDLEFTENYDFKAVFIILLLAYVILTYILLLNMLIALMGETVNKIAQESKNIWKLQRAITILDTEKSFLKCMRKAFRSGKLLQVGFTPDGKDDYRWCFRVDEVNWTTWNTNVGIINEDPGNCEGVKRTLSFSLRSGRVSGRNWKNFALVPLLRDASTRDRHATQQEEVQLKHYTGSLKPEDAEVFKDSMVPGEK

The target of data set [12] is Voltage-dependent L-type calcium channel subunit alpha-1C (Homo sapiens, UniProt Q13936). As to the kind of experiment: Inhibition of Cav1.2 (unknown origin) up to 100 uM.
Voltage-dependent L-type calcium channel subunit alpha-1C, sequence (Q13936 whole entry): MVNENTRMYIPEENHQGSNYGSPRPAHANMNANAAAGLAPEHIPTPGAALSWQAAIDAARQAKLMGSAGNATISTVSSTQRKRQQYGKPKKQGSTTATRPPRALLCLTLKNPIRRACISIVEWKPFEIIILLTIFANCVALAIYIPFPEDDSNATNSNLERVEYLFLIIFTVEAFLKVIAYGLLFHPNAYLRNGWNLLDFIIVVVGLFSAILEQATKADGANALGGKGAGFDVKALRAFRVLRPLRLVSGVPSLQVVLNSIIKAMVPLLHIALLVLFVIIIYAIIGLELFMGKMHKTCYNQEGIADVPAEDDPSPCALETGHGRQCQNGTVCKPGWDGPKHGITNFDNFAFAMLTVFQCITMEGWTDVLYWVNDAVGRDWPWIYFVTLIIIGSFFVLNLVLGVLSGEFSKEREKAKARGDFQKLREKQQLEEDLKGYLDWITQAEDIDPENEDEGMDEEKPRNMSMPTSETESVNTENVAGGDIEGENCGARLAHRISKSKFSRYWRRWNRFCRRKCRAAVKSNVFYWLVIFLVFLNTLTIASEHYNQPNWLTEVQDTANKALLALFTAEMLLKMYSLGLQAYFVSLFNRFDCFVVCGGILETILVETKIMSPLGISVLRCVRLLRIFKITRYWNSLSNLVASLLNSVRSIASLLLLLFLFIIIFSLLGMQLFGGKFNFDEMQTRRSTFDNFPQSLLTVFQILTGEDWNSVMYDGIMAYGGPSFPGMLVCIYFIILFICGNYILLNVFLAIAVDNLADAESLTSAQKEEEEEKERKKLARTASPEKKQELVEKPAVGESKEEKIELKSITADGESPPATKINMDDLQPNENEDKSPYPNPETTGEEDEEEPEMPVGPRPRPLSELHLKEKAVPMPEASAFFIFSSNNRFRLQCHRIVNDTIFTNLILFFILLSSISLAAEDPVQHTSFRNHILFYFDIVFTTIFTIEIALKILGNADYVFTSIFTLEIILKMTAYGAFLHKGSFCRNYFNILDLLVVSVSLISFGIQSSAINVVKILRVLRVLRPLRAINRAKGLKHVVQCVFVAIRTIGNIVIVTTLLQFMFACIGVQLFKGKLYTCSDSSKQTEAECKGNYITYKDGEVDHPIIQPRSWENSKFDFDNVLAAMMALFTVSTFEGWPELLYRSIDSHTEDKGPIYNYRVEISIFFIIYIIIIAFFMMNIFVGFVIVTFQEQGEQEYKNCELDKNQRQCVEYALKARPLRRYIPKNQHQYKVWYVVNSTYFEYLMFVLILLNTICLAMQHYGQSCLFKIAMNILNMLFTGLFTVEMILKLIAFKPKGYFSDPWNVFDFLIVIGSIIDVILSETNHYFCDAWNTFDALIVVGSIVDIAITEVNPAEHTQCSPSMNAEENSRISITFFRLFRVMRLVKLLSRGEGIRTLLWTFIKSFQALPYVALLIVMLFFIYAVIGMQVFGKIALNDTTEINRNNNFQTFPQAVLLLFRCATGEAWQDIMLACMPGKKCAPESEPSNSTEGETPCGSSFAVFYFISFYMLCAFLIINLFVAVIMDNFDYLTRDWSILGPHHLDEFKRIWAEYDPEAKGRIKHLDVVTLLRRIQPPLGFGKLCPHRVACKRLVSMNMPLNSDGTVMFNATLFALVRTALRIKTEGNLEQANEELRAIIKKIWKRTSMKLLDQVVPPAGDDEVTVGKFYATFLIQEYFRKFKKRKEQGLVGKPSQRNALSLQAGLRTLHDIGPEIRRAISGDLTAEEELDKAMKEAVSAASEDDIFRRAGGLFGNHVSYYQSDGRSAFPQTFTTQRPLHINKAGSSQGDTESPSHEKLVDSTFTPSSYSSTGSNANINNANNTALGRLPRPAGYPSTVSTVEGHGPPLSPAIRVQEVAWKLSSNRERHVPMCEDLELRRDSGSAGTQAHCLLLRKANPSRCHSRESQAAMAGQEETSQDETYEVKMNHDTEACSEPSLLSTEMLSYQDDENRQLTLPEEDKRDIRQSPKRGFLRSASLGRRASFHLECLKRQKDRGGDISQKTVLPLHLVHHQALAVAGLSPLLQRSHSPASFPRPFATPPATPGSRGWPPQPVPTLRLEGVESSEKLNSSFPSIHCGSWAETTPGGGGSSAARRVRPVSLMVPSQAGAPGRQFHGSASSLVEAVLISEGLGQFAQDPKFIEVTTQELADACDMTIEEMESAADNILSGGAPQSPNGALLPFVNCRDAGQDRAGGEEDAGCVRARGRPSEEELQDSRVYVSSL
Data set [13] can be described thus: Lipophilicity, log P of the compound. Format: physicochemical. As to conditions: octanol/water.
The target in data set [14] is Transient receptor potential cation channel subfamily M member 8 (Rattus norvegicus) (UniProt Q8R455). The experiment in a line: Inhibition of rat TRPM8 expressed in HEK293 cells assessed as reduction in menthol-induced calcium flux up to 100 uM pretreated for 300 secs followed by menthol addition by calcium 4-dye based FLIPR assay. Type of data set: cell-based. Put shortly:
as §3

Data set [15] deals with Voltage-dependent L-type calcium channel subunit alpha-1D (Homo sapiens) (UniProt Q01668). As to the kind of experiment: Inhibition of Cav1.3 (unknown origin) up to 100 uM.
For data set [16], the target named is Voltage-dependent N-type calcium channel subunit alpha-1B (Homo sapiens) (UniProt Q00975). As to the kind of experiment: Inhibition of Cav2.2 in human SH-SY5Y cells assessed as reduction in KCl/CaCl2-induced calcium flux up to 100 uM pretreated for 300 secs followed by KCl/CaCl2 addition measured in presence of nifedipine by calcium 4-dye based FLIPR assay. Type of data set: cell-based. The essentials: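 SH-SY5Y cells plated at 50,000/well and used 48 h later. Loaded 30 min at 37 °C/5% CO2 with Calcium 4 dye in PSS containing 1.8 mM CaCl2. Nifedipine 10 µM present. Compound added 300 s before stimulation with KCl (90 mM)/CaCl2 (5 mM). Calcium flux read on FLIPR.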

Data set [17] is described as follows: Stability of the compound in M1/M0 H2O. Type of data set: ADME.
A short description of data set [18]: Half life in human liver microsomes. Format: ADME, microsome.
Data set [19] can be described thus: Inhibition of CRAC in human Jurkat T cells assessed as increase in TG-stimulated intracellular calcium depletion measured every 8 secs by Ca2+ dye based fluorescence assay. Type of data set: cell-based.

Regarding `O=C(Cc1ccccc1)N1N=C(C(F)(F)F)CC1(O)c1ccccc1C(F)(F)F` (stereo not drawn), the IC50 in data set [1] is 80 µM; in data set [2], 49 µM.
Regarding `CC1=C(c2cnc(NC(=O)c3c(F)cccc3F)cn2)CN(c2ncc(C)s2)CC1`, the IC50 in data set [3] was 0.4 µM.
As for `COc1ccc(OC)c(-c2ccc(NC(=O)c3ccncc3F)cc2)c1`, the IC50 in data set [4] stood at 1.4 µM.
Take `O=C(Cc1ccccc1)N1N=C(c2cccc(NC(=O)C(F)(F)F)c2)CC1(O)C(F)(F)F` (stereo not drawn): the inhibition with MDA-MB-231 was under 10%; in data set [5], 60%.
In the same order, the values of `Cc1ccccc1C1=NN(C(=O)Cc2ccccc2)C(O)(C(F)(F)F)C1` (stereo not drawn) are under 10% and 50%.
In the same order, the values of `CS(=O)(=O)Nc1cccc(C2=NN(C(=O)Cc3ccccc3)C(O)(C(F)(F)F)C2)c1` (stereo not drawn) are under 10% and 20%.
Turning to `Cc1ccccc1C1(O)CC(C(F)(F)F)=NN1C(=O)c1ccccc1` (stereo not drawn), the inhibition in the data set on MDA-MB-231 was under 10%; in [6] it was 20%.
`O=C(Cc1ccccc1)N1N=C(c2ccncc2)CC1(O)C(F)(F)F` (stereo not drawn): the inhibition was under 10% in the data set on MDA-MB-231, under 10% in data set [7] and 50% in data set [8].
For the compound `COc1cccc(C2(O)CC(C(F)(F)F)=NN2C(=O)Cc2ccccc2)c1` (stereo not drawn), the half-life in [9] turned out to be 3.3 min; in data set [18] it was 8.2 min. Further, the inhibition entry (in the data set on MDA-MB-231; in [11]; in [14]; in data set [15]; in data set [16]) was “inactive” in each case. In [10], this compound displayed a solubility of 0.0168 mg/mL (≈ 44.4 µM). The inhibition at 10 µM at hERG (KCNH2) worked out at 9.1%. Besides, the “inhibition (INH)” value in data set [12] was “Not Active”. In addition, the logP in data set [13] worked out at 4.4. The inhibition in data set [6] is 11%; in data set [7] it was 37%. This compound displayed a Stability in data set [17] of 93.2%.
Regarding `O=C(Cc1ccccc1)N1N=C(c2cccc(F)c2)CC1(O)C(F)(F)F` (stereo not drawn), the inhibition is under 10% in the data set on MDA-MB-231 and 60% in data set [5].
On to `O=C(Cc1ccccc1)N1N=C(c2ccc(N3CCOCC3)cc2)CC1(O)C(F)(F)F` (stereo not drawn), for which the inhibition in the data set with MDA-MB-231 is under 10%; in data set [7], under 10%; in data set [8] it was 50%.
Regarding `COc1cccc(C2=NN(C(=O)Cc3ccccc3)C(O)(C(F)(F)F)C2)c1` (stereo not drawn), the inhibition in the data set on MDA-MB-231 was under 10%; in data set [6] it was 14%; in data set [7], 36 to 37%.
Turning to `Cc1nnsc1C(=O)Nc1ccc(-n2nc(C(F)(F)F)cc2C(F)(F)F)cc1`, the IC50 in data set [19] came out at 0.01 µM.
